# Assay outcomes (PubChem)
# Dynein cargo inh: inhibitors of GR-EGFP nuclear translocation, primary screen, dynein cargo transport inhibitor project, imaging, high-content, 3617.4 mouse cells; test concentration mostly 20 µM; stimulated with dexamethasone, 1 µM; stronger effect = lower value; z-score, hits read low; 220,000 tested, 0.47% active; AID 1381, 2008;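 active means plate z-score of nuclear minus cytoplasmic receptor signal below a set negative limit, without overly bright fluorescence or cell loss, cut at about -3.5 in these data, passing the limit was not always enough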;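 further: z-score of nuclear minus cytoplasmic ring GR-EGFP intensity difference per well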
#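 medium = tetracycline-free induction medium containing charcoal-stripped FBS | probe or stimulus = dexamethasone, 1.0 µM final | timing = 48 h induction, then 1 h compound, then 30 min agonist, 37 °C | detection = automated 10x imaging of fixed Hoechst-stained cells | read-out basis = nuclear versus cytoplasmic GR-EGFP signal, averaged per well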
# PTEN del growth: growth suppression of PTEN-null HCT116, primary screen, cell-based, CellTiter-Glo. HCT116 PTEN-null viability, 60 h; stronger effect = lower value. viability, % at 10 µM. 140,000 tested, 1.2% active. AID 827, 2007;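 active means viability at or below a set limit, 4 SD under the median of all tested compounds, cut at about 3.7% in these data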;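 further: PTEN knockout HCT116 line with beta catenin targeted HCT116 as companion control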
# HCT116 bCat-KO: primary screen for growth suppressors in beta-catenin knockout HCT116 cells (colon tumor, human); 140,000 tested, 1.5% active; viability, % at 10 µM; HCT116 beta-catenin knockout viability, CellTiter-Glo, 60 h; stronger effect = lower value;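 active means viability at or under a set limit, the compound median less 4 SD, cut at about 6% in these data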
# Autophagy mod: autophagy modulators in MEF cells, primary screen, imaging, high-content, MEF GFP-LC3 | MEF GFP-LC3 puncta imaging; test concentration mostly 10 µM | calls only at 10 µM (by protocol) | 190,000 tested, 0.98% active | AID 463193, 2010;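 active means percentage of spot-positive cells more than 3 SD above its plate mean, without a fluorescence outlier flag or 80% toxicity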
# L major viab: Leishmania major promastigote growth inhibition, primary screen. Leishmania major promastigotes, resazurin fluorescence viability. 200,000 tested, 9% active. inhibition, % at 10 µM; in the data active means inhibition above about 50%;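 further: promastigotes grown with compound for 44 hours at 28 °C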
# Hits are given with their value; - = inactive; . = no result shown; + = active, no number. Rows were chosen to be rich in hits. Some 9.2% of all compounds tested hit in one or more screens of this group.
SMILES,Dynein cargo inh,PTEN del growth,HCT116 bCat-KO,Autophagy mod,L major viab
COc1ccc(N/N=C(/N=Nc2nc(C)cc(=O)[nH]2)c2ccccc2)cc1,-,-,-,-,99.9
COc1ccc(CCC(=O)OCC(=O)Nc2ccccc2OC(F)F)cc1OC,-,.,.,-,-
O=C(c1cccnc1Cl)N(Cc1ccccc1)Cc1ccccc1,-,.,.,-,-
Cc1[nH]c2ccccc2c1C(O)CN1CCN(c2cccc(C(F)(F)F)c2)CC1 (stereo not drawn),-,-,-,-,60
CCn1ccnc1CN(C)Cc1nc(-c2ccc(C(=O)OC)cc2)no1,-,.,.,.,.
O=C(Nc1ccc2c(c1)OCO2)N1CCN(c2ccccc2Cl)CC1,-,-,-,-,80
CCCCn1c(N)c(N(Cc2ccccc2OC)C(=O)COc2ccccc2C#N)c(=O)[nH]c1=O,-,.,.,.,.
COCC(=O)OCC(=O)Nc1cc(C)c(C)cc1[N+](=O)[O-],-,-,-,-,55
CC1(C)COC2(OC1)C(=O)Nc1ccccc12,-,.,.,-,-
COc1cc(C(=O)CCN2CCC(c3ccccc3)C2)cc(OC)c1OC (stereo not drawn),-,-,-,-,81
Cn1c(Cn2nnc3ccccc32)nnc1SCC(=O)Nc1nccs1,-,-,-,+,-
O=[N+]([O-])c1ccc(/C=C/c2ccc3cccc([N+](=O)[O-])c3n2)cc1,-,-,-,-,51.0
CC(=O)c1cc(-c2ccccc2)n(CCC(=O)NC2CCCCCCC2)c1C,-,-,-,-,-
Cn1c(=O)c2c(nc(NCc3cccnc3)n2Cc2cccc(C(F)(F)F)c2)n(C)c1=O,-,-,-,-,95
CC(C)N1CCc2c(sc(NC(=O)c3nc4ccccc4s3)c2C(N)=O)C1,-,.,.,-,-
CC1CC(C)CN(CC(C)(C)NS(=O)(=O)c2ccc(Cl)cc2)C1 (stereo not drawn),-,-,-,-,95
O=C1/C(=C\c2ccsc2)N2CCC1CC2,-,.,.,.,.
N#Cc1cccc(NC(=O)CSc2ccccc2)c1,-,-,-,-,-
O=C(CC(Nc1ccc(Cl)cc1)C(=O)O)c1ccccc1 (stereo not drawn),-,-,-,-,-
Cc1cc(C)cc(N(CC(=O)Nc2ccccc2)C2=NC3CS(=O)(=O)CC3S2)c1 (stereo not drawn),-,.,.,-,64.4
Cc1cc(NCCN2CCOCC2)n2nc(C)c(-c3ccc(Cl)cc3)c2n1,-,-,-,+,93.8
CCN1CCN(c2nc3c(c(=O)[nH]c(=O)n3C)n2CCCc2ccccc2)CC1,-,.,.,-,-
Cc1ccc2cc(C3C(C#N)=C(N)Oc4c3ccc3cccnc43)c(=O)[nH]c2c1 (stereo not drawn),-,-,-,-,91
CC(C)CN1C(=O)C(=O)N(CC(=O)N2CCC(Cc3ccccc3)CC2)C1=O,-,.,.,-,-
CCc1cc2c3c(c1)C1(C(=O)N3C(C)(C)C=C2C)C(C#N)=C(N)Oc2[nH]c(=O)[nH]c(=O)c21 (stereo not drawn),-,.,.,-,-
SMILES,Dynein cargo inh,PTEN del growth,HCT116 bCat-KO,Autophagy mod,L major viab
O=C(c1ccc(-c2ccc(Cl)cc2)o1)N1CCN(c2ccc([N+](=O)[O-])cc2Cl)CC1,-,-,-,-,-
CCN1CCN(C(=O)N2CCOCC2)CC1,-,.,.,-,-
O=C(Nc1cccc(-c2nnc(-c3ccco3)o2)c1)C(c1ccccc1)c1ccccc1,-,-,-,-,99.9
COc1ccccc1N/C(=N/c1nc(C)cc(C)n1)NC(C)=O,-,-,-,-,61
Cc1ccc(C(C)C)c(OCC(=O)Nn2c(=O)[nH]c3ccccc3c2=O)c1,-,-,-,-,59.0
O=C(Nc1ccccc1)c1ccccc1OCc1cccc([N+](=O)[O-])c1,-,-,-,-,55
COC(=O)c1ccccc1NC(=O)CN1CCC(NC(=O)c2ccc(C)cc2)CC1,-,-,-,-,-
O=C(Nc1nc(-c2ccccn2)cs1)C12CC3CC(CC(O)(C3)C1)C2,-,.,.,-,-
CN1CCN(S(=O)(=O)c2ccc3c4c(cccc24)C(=O)N3)CC1,-,-,-,-,-
Cn1c(N)c(C(=O)COC(=O)CCCOc2ccc(Cl)cc2Cl)c(=O)n(C)c1=O,-,.,.,-,-
Nc1ncnc(Sc2ccccc2)c1[N+](=O)[O-],-,-,-,-,-
CCCCOC(=O)/C=C/c1c(C)[nH]c(=O)[nH]c1=O,-,-,-,-,52.5
COCCN(C(=S)Nc1cccc(C)c1)C(C)c1cccnc1 (stereo not drawn),-,.,.,-,64
